Test results taken from ChEMBL document CHEMBL4513216, “Probing the Open Global Health Chemical Diversity Library for Multistage-Active Starting Points for Next-Generation Antimalarials” (ACS Infect Dis, 2020).

Test: Toxicity liver stage against HepG2, at 10uM
Format: cell-based
Set-up: test concentration 10 uM, cell line HepG2-A16-CD81EGFP
Settings: human, HepG2-A16-CD81EGFP cells; read-out: INHIBITION
Outline: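 Uninfected HepG2-A16-CD81EGFP cells, 3 × 10^3 per well, 1536-well, plated on prespotted compound at 10 μM final, parasite-free screening media added to match infected plates; puromycin 10 μM positive, DMSO 0.5% negative; run in parallel with 48 h PbLuc assay at 37 °C, 5% CO2; viability by CellTiter-Glo luminescence, normalized to controls.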

Compared with `O=S(=O)(C1CC1)N1CC[C@]2(C[C@@H](OCC3CCOCC3)CO2)C1`, `O=S(=O)(C1CC1)N1CCO[C@@H]2CN(Cc3cccs3)C[C@@H]2C1` is lower in cytotoxicity at 10 µM: 8.13% for the first, -154% for the second.

First: CCCSCC(=O)N1CCCC(CO)(CCC)C1 (stereo unspecified)
Second: CCCc1ccc2oc(C(=O)N3CCCN(C)CC3)c(C)c2c1
The cytotoxicity at 10 µM of the first is higher: 4.86% for the first, -8.3% for the second.

First: COc1ccccc1OCC(=O)NS(=O)(=O)c1ccc(Cl)s1
Second: CCNC(=O)CNS(=O)(=O)Cc1cc(-c2ccccc2)no1
The cytotoxicity at 10 µM of the first is higher: -4.93% for the first, -6.71% for the second.

Going from `O=C(Cc1ccccn1)N1CCC2(CC1)CC(Oc1ccccn1)CO2` (stereo unspecified) to `COc1ccccc1CN1CC[C@]2(C[C@@H](OC)CO2)C1`, the cytotoxicity at 10 µM falls from -0.0273% to -5.35%.

Going from `CN(CC(=O)Nc1ccccc1C(=O)NC1CC1)Cc1ccccc1Cl` to `O=C(O)c1ccc(N2CCC(Cc3ccccc3)CC2)nn1`, the cytotoxicity at 10 µM rises from -8.18% to -6.14%.

Compared with `CC(C)Oc1ccc(CNC(=O)CCN2C(=O)CCC2=O)cc1F`, `CCCN(CC1COc2ccccc2O1)C(=O)CCN1C(=O)CCC1=O` (stereo unspecified) is lower in cytotoxicity at 10 µM: -7.27% for the first, -37% for the second.

Going from `COCCN(CCOC)c1ncccc1Cl` to `CCN(CC)C(=O)CCNC(=O)c1c[nH]c2ccc(OC)cc12`, the cytotoxicity at 10 µM falls from 3.94% to 1.86%.

Compared with `CN(C)C(=O)N1CCN(Cc2noc(Cc3ccccc3)n2)CC1`, `Cc1noc(CN2CCN(CC(C)O)CC2)n1` (stereo unspecified) is lower in cytotoxicity at 10 µM: -8.8% for the first, -10% for the second.

Compared with `Cc1oncc1C(=O)N1CC[C@H]2[C@H]1CCN2Cc1ccccn1`, `Cc1[nH]c2cc(C3CCN(C(=O)c4ccccn4)CC3)nn2c(=O)c1C` is lower in cytotoxicity at 10 µM: 6.15% for the first, 0.636% for the second.

Compared with `Cc1ccc(-c2nc(CN3CCOC(Cn4cccn4)C3)no2)cc1` (stereo unspecified), `c1ccc(-c2nc(CN3CCOC(Cn4cccn4)C3)no2)cc1` (stereo unspecified) is higher in cytotoxicity at 10 µM: -8.93% for the first, 10.1% for the second.

First: OC1(CN2CCCC2)COCCN(c2nnc(-c3ccccc3)s2)C1 (stereo unspecified)
Second: Cc1ccc(N2CCCC3(COCCN(c4nccs4)C3)C2)nn1 (stereo unspecified)
The cytotoxicity at 10 µM of the first is lower: -10.1% for the first, -1.05% for the second.

Going from `Cc1nn(C)c2c(NCc3cccnc3)nc(C(C)C)nc12` to `CN(C)C(=O)Cn1c2c(ccc1=O)CC(NCc1cccnc1)CC2` (stereo unspecified), the cytotoxicity at 10 µM rises from 10.5% to 18%.

Compared with `Cc1ccc(C)c(S(=O)(=O)CCN2CCCC2Cn2cncn2)c1` (stereo unspecified), `COc1cccc(CNC(=O)CN2CCCC(Cn3cncn3)C2)c1` (stereo unspecified) is lower in cytotoxicity at 10 µM: -8.5% for the first, -18.2% for the second.

Compared with `CCS(=O)(=O)NCC1OCCc2cn(CC3CCOCC3)nc21` (stereo unspecified), `CN(C)S(=O)(=O)CCCN1CCCC1c1noc(C2CC2)n1` (stereo unspecified) is lower in cytotoxicity at 10 µM: 2.77% for the first, -10.3% for the second.

First: Cc1cc(CN2CCC(CNC(=O)c3cnc(C)nc3C)C2)[nH]n1 (stereo unspecified)
Second: CCCc1cc(C(=O)N2CCCC2c2cccnc2)[nH]n1 (stereo unspecified)
The cytotoxicity at 10 µM of the first is lower: -140% for the first, -9.81% for the second.

First: c1cc2c(cc1CN1CCCC3(CCOC3)C1)OCO2 (stereo unspecified)
Second: CCOC1COC2(CCN(Cc3ccc4c(c3)OCO4)CC2)C1 (stereo unspecified)
The cytotoxicity at 10 µM of the first is lower: 0.447% for the first, 6.94% for the second.

First: COc1cc2c(nn1)CCN(CC(O)COc1ccc(C#N)cc1)C2 (stereo unspecified)
Second: CC1(C)CN(C(=O)c2occc2COc2cccc(C#N)c2)CCO1
The cytotoxicity at 10 µM of the first is lower: -2.19% for the first, 8.18% for the second.

First: Cc1ccsc1C(=O)NC(C)c1ccc2c(c1)CCC(=O)N2 (stereo unspecified)
Second: Cc1nnsc1CN(C)Cc1ccc(C(=O)Nc2sccc2C#N)cc1
The cytotoxicity at 10 µM of the first is lower: -12.4% for the first, 4.06% for the second.

Compared with `Cn1cc(C(=O)Nc2ccnc(Oc3ccccc3)c2)ccc1=O`, `Cc1ccc(-c2csc(-c3cccc(C(=O)O)c3)n2)cc1` is higher in cytotoxicity at 10 µM: -4.5% for the first, 3.21% for the second.

First: CCN1CC2(CC1=O)CN(Cc1ccco1)CCN(C(=O)N(C)C)C2 (stereo unspecified)
Second: O=C(c1ccco1)N1CCCC2(CCN(c3nncs3)C2)C1 (stereo unspecified)
The cytotoxicity at 10 µM of the first is higher: -6.05% for the first, -97.4% for the second.

Going from `Cn1cc(NC(=O)CNC(=O)N2CCN(c3ccccc3)CC2)cn1` to `Cc1nn(-c2ccccc2)cc1C(=O)N1CCCC1c1cnn(C)c1` (stereo unspecified), the cytotoxicity at 10 µM falls from 0.0207% to -1.86%.

Going from `COc1ccc(Cl)c(-c2noc3ncn(CCC(=O)O)c(=O)c23)c1` to `COc1ccc2[nH]cc(C(=O)N3C[C@@H](O)[C@H](NS(C)(=O)=O)C3)c2c1`, the cytotoxicity at 10 µM falls from 7.25% to -9.26%.

First: C[C@H]1C(=O)NC[C@H]2CN(CCc3ccccc3)C[C@H]21
Second: Cc1c(CN2CCOCC2)c(O)n(CCc2ccccc2)c(=O)c1C#N
The cytotoxicity at 10 µM of the first is lower: 2.64% for the first, 4.1% for the second.

First: COCC(C)NC(=O)c1cc(Br)c2c(c1)OCCO2 (stereo unspecified)
Second: O=C(Cc1cc2c(cc1Cl)OCCO2)N1CC[C@H](CO)[C@H](O)C1
The cytotoxicity at 10 µM of the first is lower: 3.54% for the first, 7.96% for the second.

Compared with `CCCc1nc(CN(CC)Cc2ccoc2)no1`, `CCCc1csc(-c2ccc(S(C)(=O)=O)cc2)n1` is lower in cytotoxicity at 10 µM: -2.52% for the first, -2.69% for the second.

Going from `O=C1CN(C(=O)c2cc(Cl)ccc2F)c2ccncc2N1` to `CN(C)C(=O)c1c[nH]nc1-c1ccc(CNC(=O)c2cnccn2)cc1`, the cytotoxicity at 10 µM falls from 5.92% to -0.56%.

Compared with `Cc1cc(I)cnc1NC(=O)C(C)(C)C`, `CC(C)(C)CC(NC(=O)c1nc(=O)[nH][nH]1)c1ccc(F)cc1` (stereo unspecified) is lower in cytotoxicity at 10 µM: 4.44% for the first, -2.42% for the second.

First: Cc1nccn1C1CCCN(C(=O)c2ccc3c(c2)OCCCO3)C1 (stereo unspecified)
Second: O=C(c1cccc(F)c1)N1CC[C@@H]2CN(c3ncccn3)CCO[C@@H]2C1
The cytotoxicity at 10 µM of the first is higher: -12.9% for the first, -71.5% for the second.

Going from `O=S(=O)(C1CC1)N1CCn2c(Cn3cccn3)cnc2C1` to `CC(OCC1CC1)C(=O)N1CCCN(c2cccnn2)CC1` (stereo unspecified), the cytotoxicity at 10 µM falls from 12.4% to 8.13%.

Going from `c1cncc(N2CCCC3(CCN(CC4CCCO4)CC3)C2)c1` (stereo unspecified) to `CN1CCOCC12CCN(C(=O)C1CCC1)CC2`, the cytotoxicity at 10 µM falls from 5.15% to 0.64%.

First: O=C(C1CCCCC1)N1C[C@@H]2CCN(c3cnccn3)C[C@@H]2C1
Second: O=C(NCC1(COc2cnccn2)C[C@@H](O)[C@@H](O)C1)C1CCOCC1 (stereo partly specified)
The cytotoxicity at 10 µM of the first is higher: 5.68% for the first, -2.48% for the second.

First: Cc1nc(CCN2CCC(Oc3ccccc3F)CC2)cs1
Second: CCOc1ccc2[nH]c(=O)c(CN3CCC(O)CC3)cc2c1
The cytotoxicity at 10 µM of the first is higher: 6.9% for the first, 1.25% for the second.

Going from `CC(NC(=O)NCC1(c2ccc(F)cc2)CCC1)c1nncn1C` (stereo unspecified) to `CC(NC(=O)NCCCN(C)S(C)(=O)=O)c1ccc(Cl)cc1` (stereo unspecified), the cytotoxicity at 10 µM rises from -3.59% to -2.24%.

Compared with `NCC1Cc2cc(-c3cncc(C(=O)N4CCOCC4)n3)cc(Cl)c2O1` (stereo unspecified), `Cc1cc(C(=O)N2CCN(C)CC2)nn1CC(=O)NCc1cccs1` is higher in cytotoxicity at 10 µM: -42.8% for the first, -5.83% for the second.

First: CN(Cc1ccco1)C(=O)[C@H]1CSCN1C(=O)OC(C)(C)C
Second: CCn1cc(CN(C)C(=O)c2cccc(CCC(C)(C)O)c2)cn1
The cytotoxicity at 10 µM of the first is lower: -8.97% for the first, -0.0444% for the second.

First: Cc1nnc(SCC(=O)N2C[C@@H]3CC[C@H]2CN(c2ncccn2)C3)[nH]1
Second: O=c1c(-c2ccnc(NC3CCCCC3)n2)cnc2sc(Cl)cn12
The cytotoxicity at 10 µM of the first is higher: 2.24% for the first, -6.22% for the second.

Compared with `COCC(=O)NC(C)c1sc(-c2ccccc2F)nc1C` (stereo unspecified), `CN(C)c1nc(-c2ccncc2)nc2c1CCN(C(=O)[C@H](N)CO)C2` is higher in cytotoxicity at 10 µM: 5.41% for the first, 8.01% for the second.

First: O=C(Nc1cccnc1)c1nn(C2CCS(=O)(=O)C2)c2c1CCCC2 (stereo unspecified)
Second: Cc1ccsc1CNC(=O)Nc1ccn(CCN2CCOCC2)n1
The cytotoxicity at 10 µM of the first is lower: 7.41% for the first, 8.28% for the second.

First: N#CCCN(CCC#N)C(=O)CN1CCCC1Cc1cccc(F)c1 (stereo unspecified)
Second: Cc1cc(CNCC2(O)CCOCC2)ccc1Br
The cytotoxicity at 10 µM of the first is lower: -10.5% for the first, -0.378% for the second.

Compared with `Cc1nc(N2CCCC2)nc(C)c1NS(C)(=O)=O`, `CC(C)=CCN(C)C1CCCN(Cc2noc(C)n2)C1` (stereo unspecified) is lower in cytotoxicity at 10 µM: 1.61% for the first, -19.6% for the second.

Compound `COc1cccc(CNCCNS(=O)(=O)Cc2ccccc2)c1` has a cytotoxicity at 10 µM of 13.4%.
